From ChEMBL document CHEMBL2380254, “Optimization of tocotrienols as antiproliferative and antimigratory leads” (Eur J Med Chem, 2013)

Columns and labels:
Assay type in all cases: functional
PC-3 [1] = experiment: Growth inhibition of human PC3 cells assessed as cell growth at 10 uM after 48 hrs by sulforhodamine B assay; settings: PC-3, 48 h, read-out: Activity
How it was run: (§1)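 Single-dose NCI-60 screen: adherent cells in RPMI 1640 with 5% FBS were exposed to 10 µM for 48 h at 37 °C after a 24 h preincubation. They were fixed in situ with cold TCA (10% final), stained with 0.4% SRB in 1% acetic acid, solubilized in 10 mM Tris base, and read at 515 nm. Percent growth was taken relative to time-zero and control plates.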

A498 = experiment: Growth inhibition of human A498 cells assessed as cell growth at 10 uM after 48 hrs by sulforhodamine B assay; settings: A498, 48 h, read-out: Activity
How it was run: (§2)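 NCI-60 single-dose screen at 10 µM: cells in RPMI 1640 with 5% FBS, preincubated 24 h, then exposed 48 h at 37 °C. TCA fixation (16% final for suspension cells), SRB staining, absorbance 515 nm. Percent growth relative to time-zero and untreated control plates; negative values indicate cell kill.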

Malme-3M = experiment: Growth inhibition of human MALME-3M cells assessed as cell growth at 10 uM after 48 hrs by sulforhodamine B assay; settings: read-out: Activity; how it was run: as §1
K562 = experiment: Growth inhibition of human K562 cells assessed as cell growth at 10 uM after 48 hrs by sulforhodamine B assay; settings: K562, 48 h, read-out: Activity; how it was run: as §2
SNB-75 = experiment: Growth inhibition of human SNB75 cells assessed as cell growth at 10 uM after 48 hrs by sulforhodamine B assay; settings: SNB-75, 48 h, read-out: Activity
How it was run: (§3)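 Single-dose NCI-60 test at 10 µM. Cells were grown in RPMI 1640 with 5% FBS and 2 mM L-glutamine, preincubated 24 h, with T0 plates TCA-fixed. Exposure was 48 h at 37 °C, 5% CO2. Cells were fixed with cold TCA (final 10%, 4 °C, 60 min), stained with SRB and read at 515 nm. Percent growth was taken relative to T0 and untreated control; negative values denote cell kill.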

[2] = Growth inhibition of human HCC2998 cells assessed as cell growth at 10 uM after 48 hrs by sulforhodamine B assay; settings: HCC 2998, 48 h, read-out: Activity; how it was run: as §2
CAKI-1 = experiment: Growth inhibition of human CAKI-1 cells assessed as cell growth at 10 uM after 48 hrs by sulforhodamine B assay; settings: CAKI-1, 48 h, read-out: Activity; how it was run: as §2
[3] = Growth inhibition of human Hs 578T cells assessed as cell growth at 10 uM after 48 hrs by sulforhodamine B assay; settings: read-out: Activity; how it was run: as §2
CCRF-CEM = experiment: Growth inhibition of human CCRF-CEM cells assessed as cell growth at 10 uM after 48 hrs by sulforhodamine B assay; settings: read-out: Activity; how it was run: as §2
[4] = Growth inhibition of human NCI-ADR-RES cells assessed as cell growth at 10 uM after 48 hrs by sulforhodamine B assay; settings: read-out: Activity; how it was run: as §1
UACC-62 = experiment: Growth inhibition of human UACC62 cells assessed as cell growth at 10 uM after 48 hrs by sulforhodamine B assay; settings: UACC-62, 48 h, read-out: Activity; how it was run: as §3
T47D [5] = experiment: Growth inhibition of human T47D cells assessed as cell growth at 10 uM after 48 hrs by sulforhodamine B assay; settings: read-out: Activity; how it was run: as §3
OVCAR-4 = experiment: Growth inhibition of human OVCAR4 cells assessed as cell growth at 10 uM after 48 hrs by sulforhodamine B assay; settings: OVCAR-4, 48 h, read-out: Activity; how it was run: as §1
SW-620 = experiment: Growth inhibition of human SW620 cells assessed as cell growth at 10 uM after 48 hrs by sulforhodamine B assay; settings: SW-620, 48 h, read-out: Activity; how it was run: as §3
HL-60(TB) = experiment: Growth inhibition of human HL-60(TB) cells assessed as cell growth at 10 uM after 48 hrs by sulforhodamine B assay; settings: HL-60, 48 h, read-out: Activity
How it was run: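 NCI-60 single-dose screen run at 10 µM on HL-60(TB) suspension cells in RPMI 1640 with 5% FBS and 2 mM L-glutamine. Cells were preincubated for 24 h, with a time-zero plate fixed then. Exposure lasted 48 h at 37 °C. Settled cells were fixed with TCA (16% final), stained with SRB and read at 515 nm. Percent growth is relative to control and T0.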

ACHN = experiment: Growth inhibition of human ACHN cells after 48 hrs by sulforhodamine B assay
How it was run: (§4)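 NCI-60 screen: cells in RPMI 1640 with 5% FBS and 2 mM glutamine, 5000–40,000 cells/well, preincubated 24 h. Five concentrations (10-fold dilutions; 100 to 0.001 µM) applied for 48 h at 37 °C. TCA fixation, SRB stain, absorbance at 515 nm. Time-zero plates included; GI50 where 100×(T−T0)/(C−T0)=50.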

SF-268 = experiment: Growth inhibition of human SF268 cells after 48 hrs by sulforhodamine B assay; settings: SF-268, 48 h
How it was run: (§5)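 NCI-60 panel cells grown in RPMI 1640 with 5% FBS and 2 mM L-glutamine, seeded at 5000–40,000 cells/well and preincubated 24 h. Five 10-fold dilutions (0.001–100 µM) from DMSO stocks were added for 48 h at 37 °C. Adherent cells were fixed with cold TCA (10% final) for 60 min at 4 °C, stained with 0.4% SRB, and read at 515 nm. GI50 was set where 100×(T−T0)/(C−T0)=50.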

U-251 = experiment: Growth inhibition of human U251 cells after 48 hrs by sulforhodamine B assay; settings: U-251, 48 h
How it was run: (§6)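 NCI-60 five-dose screen. Cells were grown in RPMI 1640 with 5% FBS and 2 mM L-glutamine, plated at 5000–40,000 cells/well and incubated 24 h before dosing, with T0 plates TCA-fixed. DMSO stocks were diluted to doses of […] and exposed 48 h at 37 °C, 5% CO2. Cells were fixed with cold TCA (final 10%, 60 min, 4 °C), stained with 0.4% SRB in 1% acetic acid for 10 min, solubilized in 10 mM trizma base and read at 515 nm. GI50 is where 100×(T−T0)/(C−T0)=50.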

[6] = Growth inhibition of human Hs 578T cells after 48 hrs by sulforhodamine B assay; how it was run: as §4
DU-145 = experiment: Growth inhibition of human DU145 cells after 48 hrs by sulforhodamine B assay; settings: DU-145, 48 h; how it was run: as §4
T47D [7] = experiment: Growth inhibition of human T47D cells after 48 hrs by sulforhodamine B assay; how it was run: as §6
OVCAR-5 = experiment: Growth inhibition of human OVCAR5 cells after 48 hrs by sulforhodamine B assay; settings: OVCAR-5, 48 h; how it was run: as §5
OVCAR-3 = experiment: Growth inhibition of human OVCAR3 cells after 48 hrs by sulforhodamine B assay; settings: OVCAR-3, 48 h; how it was run: as §5
PC-3 [8] = experiment: Growth inhibition of human PC3 cells after 48 hrs by sulforhodamine B assay; settings: PC-3, 48 h; how it was run: as §5
HCT-15 = experiment: Growth inhibition of human HCT15 cells after 48 hrs by sulforhodamine B assay; settings: HCT-15, 48 h; how it was run: as §4

COc1ccc(CCN2COc3c(C)c(C)c4c(c3C2)CC[C@@](C)(CC/C=C(\C)CC/C=C(\C)CCC=C(C)C)O4)cc1OC
growth at 10 µM (PC-3 [1]): 94.3%
growth at 10 µM (A498): 108%
growth at 10 µM (Malme-3M): 93.6%
growth at 10 µM (K562): 78.3%
growth at 10 µM (SNB-75): 82.8%
growth at 10 µM [2]: 70.5%
growth at 10 µM (CAKI-1): 88.5%
growth at 10 µM [3]: 198%
growth at 10 µM (CCRF-CEM): 78%
growth at 10 µM [4]: 101%
growth at 10 µM (UACC-62): 96.5%
growth at 10 µM (T47D [5]): 98%
growth at 10 µM (OVCAR-4): 98.4%
growth at 10 µM (SW-620): 101%
growth at 10 µM (HL-60(TB)): 79.4%

CC(C)=CCC/C(C)=C/CC/C(C)=C/CC[C@]1(C)CCc2c3c(cc(C)c2O1)OCN(CCCCCCO)C3
growth at 10 µM (PC-3 [1]): -31.4%
GI50 (ACHN): 2290 nM
GI50 (SF-268): 1180 nM
GI50 (U-251): 536 nM
GI50 [6]: 814 nM
growth at 10 µM (A498): 121%
GI50 (DU-145): 1000 nM
growth at 10 µM (Malme-3M): -50.2%
GI50 (T47D [7]): 1760 nM
growth at 10 µM (SNB-75): -1.37%
GI50 (OVCAR-5): 2550 nM
growth at 10 µM [2]: -89.1%
growth at 10 µM (CAKI-1): -72.8%
growth at 10 µM [3]: 29.8%
GI50 (OVCAR-3): 702 nM
growth at 10 µM (CCRF-CEM): -20.6%
growth at 10 µM [4]: -64.1%
growth at 10 µM (UACC-62): 75.8%
growth at 10 µM (T47D [5]): -51.6%
growth at 10 µM (OVCAR-4): -95.5%
growth at 10 µM (SW-620): -66.3%
growth at 10 µM (HL-60(TB)): -24.5%
GI50 (PC-3 [8]): 1240 nM
GI50 (HCT-15): 1100 nM

CC(C)=CCC/C(C)=C/CC/C(C)=C/CC[C@]1(C)CCc2c3c(c(C)c(C)c2O1)OCN(CCc1ccc(O)cc1)C3
growth at 10 µM (PC-3 [1]): 79.9%
growth at 10 µM (A498): 90.2%
growth at 10 µM (Malme-3M): 114%
growth at 10 µM (K562): 54.9%
growth at 10 µM (SNB-75): 69.2%
growth at 10 µM [2]: 23.3%
growth at 10 µM (CAKI-1): 84.2%
growth at 10 µM [3]: 91.8%
growth at 10 µM (CCRF-CEM): 49.6%
growth at 10 µM [4]: 83.6%
growth at 10 µM (UACC-62): 104%
growth at 10 µM (T47D [5]): 93.7%
growth at 10 µM (OVCAR-4): 81.4%
growth at 10 µM (SW-620): 48.4%
growth at 10 µM (HL-60(TB)): 72.3%

COc1ccc(CCNCc2c(O)c(C)c(C)c3c2CC[C@@](C)(CC/C=C(\C)CC/C=C(\C)CCC=C(C)C)O3)cc1OC
growth at 10 µM (PC-3 [1]): 82.7%
growth at 10 µM (A498): 107%
growth at 10 µM (Malme-3M): 120%
growth at 10 µM (K562): 42%
growth at 10 µM (SNB-75): 80.5%
growth at 10 µM [2]: -25.9%
growth at 10 µM (CAKI-1): 86.6%
growth at 10 µM [3]: 121%
growth at 10 µM (CCRF-CEM): 75.3%
growth at 10 µM [4]: 91.4%
growth at 10 µM (UACC-62): 98.3%
growth at 10 µM (T47D [5]): 83.2%
growth at 10 µM (OVCAR-4): 84%
growth at 10 µM (SW-620): 47.2%
growth at 10 µM (HL-60(TB)): 77.7%

CC(C)=CCC/C(C)=C/CC/C(C)=C/CC[C@]1(C)CCc2c3c(cc(C)c2O1)OCN(CCCCCCCCO)C3
GI50 (ACHN): 2160 nM
GI50 (SF-268): 4140 nM
GI50 (U-251): 544 nM
GI50 [6]: 938 nM
growth at 10 µM (A498): 117%
GI50 (DU-145): 1080 nM
growth at 10 µM (Malme-3M): -56.5%
GI50 (T47D [7]): 3940 nM
growth at 10 µM (SNB-75): -61.4%
GI50 (OVCAR-5): 2730 nM
growth at 10 µM [2]: -90.9%
growth at 10 µM (CAKI-1): -79.7%
growth at 10 µM [3]: 12%
GI50 (OVCAR-3): 811 nM
growth at 10 µM (CCRF-CEM): -29.7%
growth at 10 µM [4]: 18.7%
growth at 10 µM (UACC-62): -15.3%
growth at 10 µM (T47D [5]): -67%
growth at 10 µM (OVCAR-4): -98.9%
growth at 10 µM (SW-620): -46%
growth at 10 µM (HL-60(TB)): -57.3%
GI50 (PC-3 [8]): 1510 nM
GI50 (HCT-15): 3000 nM

CC(C)=CCC/C(C)=C/CC/C(C)=C/CC[C@]1(C)CCc2c(CNCCc3ccc(O)cc3)c(O)c(C)c(C)c2O1
growth at 10 µM (PC-3 [1]): 79.5%
growth at 10 µM (A498): 104%
growth at 10 µM (Malme-3M): 110%
growth at 10 µM (K562): 63%
growth at 10 µM (SNB-75): 68.1%
growth at 10 µM [2]: 57.7%
growth at 10 µM (CAKI-1): 86.1%
growth at 10 µM [3]: 133%
growth at 10 µM (CCRF-CEM): 75.2%
growth at 10 µM [4]: 95%
growth at 10 µM (UACC-62): 106%
growth at 10 µM (T47D [5]): 99.1%
growth at 10 µM (OVCAR-4): 91%
growth at 10 µM (SW-620): 101%
growth at 10 µM (HL-60(TB)): 84%
